ChEMBL document CHEMBL1142613, “Characterization of the major metabolite of sampangine in rats” (J Nat Prod, 2000)
Values after ≈ are worked out from the molar mass of the structure shown. Active and inactive are the calls of the source. The rule behind the calls is not given here.

What was measured:
Cryptococcus neoformans [1] = assay: Antifungal activity against Cryptococcus neoformans ATCC 52657 at 100 ug/mL after 48 hrs by bioautography; format: functional; conditions: ATCC 52657, 48 h, read-out: IZ
Procedure, shortened: (§1)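 Bioautography at a test concentration of 100 µg/mL; activity recorded as zone of inhibition in mm. Media were yeast nitrogen broth for C. albicans and Mycophil broth for C. neoformans.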

Pseudomonas aeruginosa = assay: Antibacterial activity against Pseudomonas aeruginosa ATCC 15442; format: functional, organism-based
Procedure, shortened: (§2)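 Colorimetric oxidation-reduction broth assay, with Alamar blue dye added as an indicator of the organism's metabolic activity; result expressed as MIC in µg/mL; streptomycin served as positive control.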

Candida albicans [2] = assay: Antifungal activity against Candida albicans NIH B311 at 100 ug/mL after 24 hrs by agar well diffusion method; format: functional; conditions: read-out: IZ
Procedure, shortened: (§3)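 Agar well diffusion at a test concentration of 100 µg/mL; activity read as zone of inhibition diameter in mm. C. albicans was grown in yeast nitrogen broth, C. neoformans in Mycophil broth.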

Cryptococcus neoformans [3] = assay: Antifungal activity against Cryptococcus neoformans ATCC 52657 at 100 ug/mL after 48 hrs by agar well diffusion method; format: functional; conditions: ATCC 52657, 48 h, read-out: IZ; procedure, shortened: as §3
Candida albicans [4] = assay: Antifungal activity against Candida albicans NIH B311 after 24 hrs by twofold serial dilution method; format: functional
Procedure, shortened: (§4)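 Two-fold serial broth macrodilution. C. albicans was grown in yeast nitrogen broth and incubated 24 h; C. neoformans in Mycophil broth, 48 h; both at 37 °C. MIC taken as the lowest concentration visually inhibiting growth. Footnote notes one test sample was run in Eugon by a microplate method.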

Cryptococcus neoformans [5] = assay: Antifungal activity against Cryptococcus neoformans ATCC 52657 after 48 hrs by twofold serial dilution method; format: functional; conditions: ATCC 52657, 48 h; procedure, shortened: as §4
Staphylococcus aureus = assay: Antibacterial activity against Staphylococcus aureus ATCC 6538; format: functional, organism-based; procedure, shortened: as §2
Bacillus subtilis = assay: Antibacterial activity against Bacillus subtilis ATCC 6333; format: functional, organism-based; procedure, shortened: as §2
Escherichia coli = assay: Antibacterial activity against Escherichia coli ATCC 10536; format: functional, organism-based; procedure, shortened: as §2
Candida albicans [6] = assay: Antifungal activity against Candida albicans NIH B311 at 100 ug/mL after 24 hrs by bioautography; format: functional; conditions: read-out: IZ; procedure, shortened: as §1

| Structure (SMILES) | zone of inhibition at 100 µg/mL (Cryptococcus neoformans [1]) | Activity (Pseudomonas aeruginosa) | zone of inhibition at 100 µg/mL (Candida albicans [2]) | zone of inhibition at 100 µg/mL (Cryptococcus neoformans [3]) | MIC (Candida albicans [4]) | MIC (Cryptococcus neoformans [5]) | Activity (Staphylococcus aureus) | Activity (Bacillus subtilis) | Activity (Escherichia coli) | zone of inhibition at 100 µg/mL (Candida albicans [6]) |
| --- | --- | --- | --- | --- | --- | --- | --- | --- | --- | --- |
| O=C(O)[C@H]1O[C@@H](Oc2c3c4c(ccnc4c4ccccc24)C=CN3)[C@H](O)[C@@H](O)[C@@H]1O | 35 mm | inactive | 6 mm | 26 mm | > 25 µg/mL | > 25 µg/mL | inactive | inactive | inactive | – |
| O=C1c2ccccc2-c2nccc3ccnc1c23 [SAMPANGINE] | 35 mm | – | 10 mm | 35 mm | 3.12 µg/mL (≈ 13.4 µM) | 0.2 µg/mL (≈ 0.861 µM) | – | – | – | 10 mm |
